An excerpt weighted towards active compounds, which were near 1.2% of everything screened.
proCasp7 act – counter-screen: procaspase-7 (human) activation | P55210 | recombinant procaspase-7, Ac-DEVD-pNA absorbance 405 nm; D23A/D198A/D206A triple mutant, cannot self-cleave; scale: DMSO 0, 5 µM enzyme 100 | activation, % at 8.5 µM | 0.093% of 330,000 active;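 active = percent activation above the screen-wide mean plus 3 SD, cut at about 25% in these data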
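Assay system – Uncleavable procaspase-7 mutant enzyme · Quantity – 2 µM procaspase-7 mutant as dispensed · Times – 1 h preincubation, 2 h reaction · Dosing – single nominal 8.5 µM compound dose, 0.8% DMSO final · Buffer or medium – Zinc-free 50 mM HEPES buffer, pH 7.4, with NaCl and Triton X-100 · Detection – Epi-absorbance of released pNA at 405 nm, two timepoints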
IDE act – boosts human insulin-degrading enzyme activity in HEK cells. 0.073% of 340,000 active. activation, % at 5.96 µM. P14735. FAbeta-B cleavage, fluorescence polarization; 0% vehicle, 100% cell-free pure enzyme wells;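 active = activation above the mean of all tested compounds plus 3 SD, set per screening campaign, cut at about 17% in these data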
procasp3 activ – activates human procaspase-3. activation, % at 8.5 µM. P42574. AID 463141. 0.11% of 330,000 active. recombinant procaspase-3 D3A, Ac-DEVD-pNA absorbance 405 nm;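 active = activation above the mean of all tested compounds plus 3 SD, cut at about 21% in these data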;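 also: 0% = DMSO alone and 100% = DMSO wells spiked with extra 5 µM PC-3 D3A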
Target sequence (P42574 whole entry D9A/D28A/D175A): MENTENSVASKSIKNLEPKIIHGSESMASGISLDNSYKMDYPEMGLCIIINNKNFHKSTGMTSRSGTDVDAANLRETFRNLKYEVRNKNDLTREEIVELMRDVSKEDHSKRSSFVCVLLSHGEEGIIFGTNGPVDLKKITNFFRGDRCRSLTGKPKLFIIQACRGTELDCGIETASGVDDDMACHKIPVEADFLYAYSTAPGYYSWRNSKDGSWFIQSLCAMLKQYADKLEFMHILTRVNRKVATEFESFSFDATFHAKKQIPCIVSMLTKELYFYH
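Evaluation: percent activation relative to control range; Material: Procaspase-3 D3A mutant, all three cleavage aspartates alanine; Compound: single dose, 8.5 µM nominal compound, 0.8% DMSO; Replication: one well per compound; Signal: absorbance at 405 nm, 0 and 120 min; Schedule: 1 h preincubation plus 2 h reaction at 25 °C.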
TPT1 inhibitor – inhibitors of Candida albicans tRNA 2'-phosphotransferase TPT1 | inhibition, % at 5 µM | AID 1962 | recombinant caTPT1, FP RNA substrate dephosphorylation | 0.81% of 300,000 active;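 active = inhibition above the mean of all tested compounds plus 3 SD, set per screening campaign, cut at about 24% in these data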;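 also: plate controls were DMSO alone for no effect and ferristatin control at 100 nM for full effect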
IDE cell inh – cellular human IDE inhibition; P14735; HEK cells, FAbetaB cleavage, fluorescence polarization; inhibition, % at 5.59 µM; 0.41% of 320,000 active; AID 434962;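 active = percent inhibition above the average of all tested compounds plus 3 SD, set per screening campaign, cut at about 16% in these data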;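 also: IDE supplied by intact live HEK cells; FP after avidin binding of uncleaved biotin substrate so inhibition keeps polarization high; 0% = DMSO wells and 100% = 60 µM reference IDE inhibitor Ii1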
TPT1 inh confirm – TPT1 (C. albicans) inhibition, confirmation; recombinant caTPT1, fluorescence polarization, RNase T1 coupled; 74% of 2,400 active; inhibition, % at 5 µM; shares compounds with TPT1 inhibitor;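 active = inhibition above the primary screen limit, the mean inhibition of all tested compounds plus 3 SD, cut at about 25% in these data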
RNase T1 inh – counter-screen for TPT1 inhibitors: inhibitors of Aspergillus oryzae RNase T1. shares compounds with TPT1 inhibitor. RNase T1 cleavage, fluorescence polarization, 1536-well. inhibition, % at 5 µM. 83% of 2,400 active. AID 2153;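 active = inhibition above the solvent-only control well mean plus 3 SD, limit set per screening run, cut at about 23% in these data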;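 also: plate controls were DMSO wells with enzyme for no effect and wells without RNase T1 for full effect; inhibitors block cleavage so intact labeled substrate keeps polarization high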
Target sequence (P00651 whole entry, looked up): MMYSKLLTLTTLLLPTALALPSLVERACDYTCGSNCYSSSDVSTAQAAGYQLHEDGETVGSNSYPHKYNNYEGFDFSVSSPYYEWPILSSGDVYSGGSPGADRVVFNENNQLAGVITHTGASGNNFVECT
* = called active by the depositor; · = no result given.

SMILES	proCasp7 act	IDE act	procasp3 activ	TPT1 inhibitor	IDE cell inh	TPT1 inh confirm	RNase T1 inh
N#CC1=C(N)SC(N)=C(C#N)C1c1c(Cl)cccc1Cl	-25	-5	-28	47*	1	22	28*
O=C(N/N=C/c1c(O)n(Cc2ccccc2)c(=O)c2ccccc12)c1cccnc1	-61	-18	-60	106*	14	117*	120*
CCCN1CCc2c(sc(NC(=O)c3ccc(S(=O)(=O)N(C)c4ccccc4)cc3)c2C(=O)NC)C1	-10	-9	-6	104*	5	110*	118*
Cc1ccc2[nH]c(=O)c3cc(C(=O)NCCC(C)C)sc3c2c1	·	6	·	·	·	·	·
C#CCOCCOCCOCCNc1nc(N2CCN(C(=O)CCCCCCCCCCNC(=O)Cn3cc(C[C@@H](C)O)nn3)CC2)nc(N2CCN(C(=O)CCCCCCCCCCNC(=O)Cn3cc(C[C@@H](C)O)nn3)CC2)n1	6	-2	-1	-3	-3	·	·
CCO/C=C1/C(=O)N(C)C(=O)c2cc(OC)ccc21	7	0	-3	39*	0	55*	66*
CC1(C)CC(NNCCC#N)=CC(=[N+]2CCCC2)C1	-14	-6	-17	49*	3	54*	69*
CC1=Nc2ccc(C)cc2/C1=C/c1c(N)n2nc(CC(=O)N3CCOCC3)sc2nc1=O	-6	1	2	35*	3	24	36*
COc1ccc(NC(=O)C(C)N=C2NS(=O)(=O)c3ccccc32)cc1S(N)(=O)=O (stereo not drawn)	5	1	8	·	-1	·	·
COc1ccccc1N1CCN(C(=O)C(C)NC(=O)c2cccc([N+](=O)[O-])c2)CC1 (stereo not drawn)	-12	6	-10	1	-1	·	·
CNc1ccc(Br)cc(C(=O)/C=C/c2cccc(OC)c2OC)c1=O	-2	1	-17	41*	-5	65*	76*
Nc1c(C=C2C=CC(=O)C=C2)c(=O)nc2sc(CC(=O)N3CCCCC3)nn12	-3	2	3	-2	3	·	·
CC1CCCC12NC(=O)NC2=O (stereo not drawn)	·	0	·	·	·	·	·
CSc1nnc(C)c(/C=C/Nc2ccc(F)cc2)n1	-8	-14	-1	116*	4	101*	105*
Cc1ccc(-c2nnc(N3CC(C)OC(C)C3)c3ccccc23)cc1 (stereo not drawn)	-1	7	-1	2	-2	·	·
Cc1cc(C)nc(N/N=C/C2=C(N3CCOCC3)C(=C\c3ccc(Cl)cc3)/CC2)n1	-20	-6	-13	13	-1	·	·
COc1cc(CC(=O)Nc2sccc2C(N)=O)cc(OC)c1OC	11	0	-6	76*	2	18	25*
COc1cc(/C=C2/C(=O)NN(c3cccc(Cl)c3)C2=O)cc(OC)c1O	2	-18	-9	124*	6	151*	150*
Cc1cc(C)c2c(N)c(C(=O)c3ccc(Cl)cc3)sc2n1	-18	2	-12	-3	8	·	·
CCN1/C(=C/C=C/C=C/C=C/c2sc3ccccc3[n+]2CC)Sc2ccccc21	-28	-2	-19	30*	13	20	29*
C=CCN=C1S/C(=C\c2ccc(N(C)C)cc2)C(=O)N1CC=C	-34	-6	-26	44*	0	50*	63*
CC(C)CSC1=NSC2=NC(=O)/C(=C\c3ccccc3)C(=N)N12	-6	4	-15	5	2	·	·
CCN1CC2=C(OC(N)=C(C#N)C2c2cccs2)/C(=C/c2cccs2)C1 (stereo not drawn)	-3	0	-1	34*	11	25*	36*
O=C(CN1CCN(c2ccccc2O)CC1)Nc1cccnc1Cl	0	1	8	-2	0	·	·
Cc1sc2nc(CSc3nnnn3-c3ccc(Cl)cc3)[nH]c(=O)c2c1C	0	4	-10	31*	-4	40*	49*
SMILES	proCasp7 act	IDE act	procasp3 activ	TPT1 inhibitor	IDE cell inh	TPT1 inh confirm	RNase T1 inh
Cc1ccc(NC(=O)COC(=O)c2ccc(C)c(S(=O)(=O)N3CCOCC3)c2)cc1	·	3	·	·	·	·	·
C=C(C)Cn1c(N2CCN(c3ccc(OC)cc3)CC2)nc2c1c(=O)n(C)c(=O)n2C	4	-6	5	0	-1	·	·
CC(=O)Oc1cccc(N2C(=O)c3cccc4c([N+](=O)[O-])ccc(c34)C2=O)c1	-1	-8	-9	43*	12	43*	59*
C[C@@H]1C(=O)O[C@H]2[C@H](O)[C@@]34[C@H]5C[C@@H](C(C)(C)C)[C@]36[C@@H](OC(=O)[C@@H]6O)O[C@@]4(C(=O)O5)[C@@]12O	13	1	12	1	0	·	·
COc1ccccc1NS(=O)(=O)c1cccc(NC(=O)C2CC(=O)N(Cc3ccccc3)C2)c1 (stereo not drawn)	12	0	-2	4	8	·	·
COC(=O)c1ccnc(/C=N/O)c1	2	6	0	50*	-2	7	7
CC(C)(C)[C@H]1COC(=O)CCCC/C=C\C[C@H](CC(=O)NCCO)C(=O)N1	5	9	1	·	-2	·	·
CCc1nnc(NC(=O)CSc2sc3c(O)cc(=O)[nH]c3c2C#N)s1	-21	-1	0	49*	-1	14	18
O=C(c1cccs1)N1CCC(c2nc3c(nnn3Cc3c(Cl)cccc3Cl)c(=O)[nH]2)CC1	-1	-3	6	-2	2	·	·
C/C(=N/NC(N)=S)c1cc2ccc(O)cc2oc1=O	-26	-32	-15	25*	0	90*	97*
COc1ccc(-c2nc(/C=C3\C(C)=Nc4ccccc43)c(O)o2)cc1	-58	-7	-27	95*	3	106*	112*
COc1ccc(CCNc2nc(-c3ccc(F)cc3)c(CC(=O)O)s2)cc1OC	-29	-3	-8	98*	1	15	23*
Cc1ccc(S(=O)(=O)N[C@H](C(=O)N2CCC(C(=O)N[C@@H](CCC(N)=O)C(=O)O)CC2)C(C)C)cc1	-2	1	8	-5	3	·	·
Cc1ccc(C(C)C)c(Oc2cnccn2)c1	4	0	-8	2	-2	·	·
COc1ccc(Oc2cnc3ccccc3n2)cc1	-6	2	-2	66*	3	4	5
COc1ccc(-n2nnnc2SCC(=O)c2cc3ccccc3o2)cc1	6	2	2	32*	8	26*	35*
CCCn1c(=O)c2sccc2n2c(CCCC(=O)NC3CCN(Cc4ccccc4)CC3)nnc12	-3	-4	4	0	2	·	·

Compound activity deposited in PubChem by The Scripps Research Institute Molecular Screening Center.
